ChEMBL document CHEMBL2169768, “Synthesis and preliminary biological profile of new NO-donor tolbutamide analogues” (Bioorg Med Chem Lett, 2012)
Calls of active or inactive are those of the source. No cut-off for these calls is given here.

Assays:
Aorta [1] = assay: Vasodilatory activity in Wistar rat thoracic aorta assessed as relaxation of L-phenylephrine-induced contraction after 120 mins; type: functional, tissue-based; conditions: for EC50: 2 h
Aorta [2] = assay: Vasodilatory activity in Wistar rat thoracic aorta assessed as relaxation of L-phenylephrine-induced contraction after 120 mins in presence of 1 uM sGC inhibitor ODQ; type: functional, tissue-based; conditions: for EC50: 2 h
[3] = Induction of NO release in phosphate buffered saline of pH 7.4 after 1 hr by Griess assay in presence of 5 mM L-cysteine; type: physicochemical; conditions: buffer, pH 7.4, 1 h
[4] = Induction of nitrite production in rat INS-1E cells assessed per well at 200 uM after 2 hrs by Griess method in presence of 2 mM glucose; type: functional
[5] = Antiaggregatory activity in human platelet-rich plasma assessed as inhibition of collagen-induced aggregation at 300 uM pretreated 10 mins before addition of stimulus measured after 10 mins; type: functional
In short: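 Collagen-triggered aggregation in human platelet-rich plasma, by a method described in earlier work. Inhibition is taken relative to control samples. IC50 is obtained by nonlinear regression where it can be calculated. Otherwise percent inhibition is reported at the top concentration tried, 300 µM.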

[6] = (§1) Induction of glucose-stimulated insulin release from rat INS-1E cells at 200 uM after 1 hr by coated charcoal immunoassay in presence of 2 mM glucose; type: functional
In short: (§2)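 INS-1E cells at passages 54–65 were kept in RPMI 1640 with 10% heat-inactivated FCS, pyruvate, 2-mercaptoethanol, glutamine and HEPES, and were seeded at 4 x 10^4 cells/cm2. After 48 h they were preincubated 1 h at 37 °C in KRBH with 0.5% BSA and 1 or 2 mM glucose. They were then exposed 1 h at 37 °C to glucose ± compound (100 or 200 µM). Secreted insulin was measured by RIA against a rat insulin standard. Data are mean ± SEM.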

INS-1E [7] = assay: Induction of glucose-stimulated insulin release from rat INS-1E cells at 200 uM after 1 hr by coated charcoal immunoassay in presence of up to 4 mM glucose; type: functional, cell-based; in short: as §2
[8] = Induction of glucose-stimulated insulin release from rat INS-1E cells at 200 uM after 1 hr by coated charcoal immunoassay in presence of 5.6 mM glucose; type: functional; in short: as §2
liver (rat) = assay: Induction of nitric oxide release from Wistar rat liver homogenate at 200 uM after 45 mins by Griess method
[9] = Induction of glucose-stimulated insulin release from rat INS-1E cells at 200 uM after 1 hr by coated charcoal immunoassay in presence of 2 mM glucose relative to control; type: functional; in short: as §2
[10] = Induction of glucose-stimulated insulin release from rat INS-1E cells at 100 uM after 1 hr by coated charcoal immunoassay in presence of 2 mM glucose relative to control; type: functional; in short: as §2
[11] = Induction of glucose-stimulated insulin release from rat INS-1E cells at 200 uM after 1 hr by coated charcoal immunoassay in presence of 11 mM glucose; type: functional; in short: as §2
INS-1E [12] = assay: as §1; type: functional; in short: as §2
[13] = Induction of NO release in phosphate buffered saline of pH 7.4 after 1 hr by Griess assay in presence of 0.5 mM L-cysteine; type: physicochemical; conditions: buffer, pH 7.4, 1 h
[14] = Antiaggregatory activity in human platelet-rich plasma assessed as inhibition of collagen-induced aggregation pretreated 10 mins before addition of stimulus measured after 10 mins in presence of 50 uM ODQ; type: functional

Row | SMILES | Activity (Aorta [1]) | EC50 (Aorta [1]) | EC50 (Aorta [2]) | Activity [3] | Activity [4] | inhibition at 300 µM [5] | Activity [6] | Activity (INS-1E [7]) | Activity [8] | Activity [9] | Activity [10] | Activity (INS-1E [12]) | also measured
1 | CCCCNC(=O)NS(=O)(=O)c1ccc(OCC(CO[N+](=O)[O-])O[N+](=O)[O-])cc1 (stereo not drawn) | Dose-dependent effect | 900 nM | 61000 nM | 4.3% | 5.65 nmol | 5.6% | 2.6% | Active | 4.85% | – | – | – | Activity (liver (rat)): Active
2 | CCCCNC(=O)NS(=O)(=O)c1ccc(C)cc1 [TOLBUTAMIDE] | Dose-dependent effect | – | – | – | 3.2 nmol | 6.4% | 2.76% | Active | 4.98% | 2.97% | 2.22% | – | Activity (Aorta [2]): inactive; Activity [11]: 5.45%
3 | CCCCNC(=O)NS(=O)(=O)c1ccc(OCCCO[N+](=O)[O-])cc1 | Dose-dependent effect | 1600 nM | > 100000 nM | < 1% | 3.88 nmol | 1.1% | 2.18% | – | 4.62% | 2.38% | 1.86% | – | Activity [11]: 5.79%; Activity (liver (rat)): Active
4 | [O-][n+]1onc(COc2ccccc2)c1-c1ccccc1 | – | – | – | – | – | – | – | – | – | – | – | inactive | –
5 | CCCCNC(=O)NS(=O)(=O)c1ccc(OCc2no[n+]([O-])c2-c2ccccc2)cc1 | Dose-dependent effect | 2400 nM | > 100000 nM | < 1% | 7.03 nmol | 13% | – | Active | – | 2.41% | 1.83% | – | –
6 | O=[N+]([O-])OCCCOc1ccccc1 | – | – | – | – | – | – | – | – | – | – | – | inactive | –
7 | N#Cc1c(COc2ccccc2)no[n+]1[O-] | – | – | – | – | – | – | – | – | – | – | – | inactive | –
8 | O=[N+]([O-])OCC(COc1ccccc1)O[N+](=O)[O-] (stereo not drawn) | – | – | – | – | – | – | – | – | – | – | – | inactive | –
9 | CCCCNC(=O)NS(=O)(=O)c1ccc(OCc2no[n+]([O-])c2C#N)cc1 | Dose-dependent effect | – | 900 nM | – | 10.33 nmol | – | – | Active | – | – | – | – | Activity [13]: 27.7%; IC50 [14]: 209000 nM
10 | O=S(=O)(c1ccccc1)c1c(Oc2ccccc2)no[n+]1[O-] | – | – | – | – | – | – | – | – | – | – | – | inactive | –
11 | NC(=O)c1c(COc2ccccc2)no[n+]1[O-] | – | – | – | – | – | – | – | – | – | – | – | inactive | –
12 | CCCCNC(=O)NS(=O)(=O)c1ccc(OCc2no[n+]([O-])c2C(N)=O)cc1 | Dose-dependent effect | 740 nM | 57000 nM | 9.1% | 3.47 nmol | 5.2% | 2.12% | – | 4.19% | 1.94% | 1.46% | – | Activity [11]: 4.92%
13 | CCCCNC(=O)NS(=O)(=O)c1ccc(Oc2no[n+]([O-])c2S(=O)(=O)c2ccccc2)cc1 | Dose-dependent effect | 2.4 nM | 220 nM | – | 22.68 nmol | – | – | Active | – | 4.33% | 3.06% | – | Activity [13]: 32.1%; IC50 [14]: 34000 nM
